From ChEMBL document CHEMBL1122206, “Use of adenine nucleotide derivatives to assess the potential of exo-active-site-directed reagents as species- or isozyme-specific enzyme inactivators. 5. Interactions of adenosine 5'-triphosphate derivatives with rat pyruvate kinases, Escherichia coli thymidine kinase, and yeast and rat …” (1982) come the findings set out here.

Assay [1] has as its target T1, Hexokinase-3 (Rattus norvegicus) (UniProt P27926).
T1 sequence (whole entry): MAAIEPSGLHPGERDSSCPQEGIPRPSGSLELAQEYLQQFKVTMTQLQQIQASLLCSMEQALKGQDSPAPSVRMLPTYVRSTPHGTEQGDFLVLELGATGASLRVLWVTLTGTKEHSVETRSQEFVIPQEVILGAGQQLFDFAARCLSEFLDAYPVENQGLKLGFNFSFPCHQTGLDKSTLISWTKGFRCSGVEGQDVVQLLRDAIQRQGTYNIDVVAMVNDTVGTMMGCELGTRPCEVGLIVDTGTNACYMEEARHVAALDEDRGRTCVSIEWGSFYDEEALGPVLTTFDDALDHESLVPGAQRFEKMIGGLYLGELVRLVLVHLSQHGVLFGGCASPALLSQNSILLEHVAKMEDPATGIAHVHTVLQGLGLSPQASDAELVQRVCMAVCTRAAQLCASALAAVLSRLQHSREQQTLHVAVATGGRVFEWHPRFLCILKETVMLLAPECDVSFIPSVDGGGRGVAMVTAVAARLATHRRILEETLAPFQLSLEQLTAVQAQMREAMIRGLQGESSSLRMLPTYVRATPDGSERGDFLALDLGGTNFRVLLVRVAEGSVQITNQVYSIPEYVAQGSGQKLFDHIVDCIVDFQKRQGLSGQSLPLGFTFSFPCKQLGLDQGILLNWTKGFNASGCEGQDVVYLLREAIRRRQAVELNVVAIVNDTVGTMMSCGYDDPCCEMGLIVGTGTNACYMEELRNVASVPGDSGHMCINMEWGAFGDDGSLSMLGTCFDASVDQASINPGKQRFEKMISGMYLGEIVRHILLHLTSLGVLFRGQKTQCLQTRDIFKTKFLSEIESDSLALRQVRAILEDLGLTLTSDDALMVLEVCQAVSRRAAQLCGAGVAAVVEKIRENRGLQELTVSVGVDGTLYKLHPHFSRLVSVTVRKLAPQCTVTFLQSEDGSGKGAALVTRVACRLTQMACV
Nature of the assay: Time dependent inhibition of Hexokinase type III activity after 6 h, at 22 degrees celsius, at 5 mM.

A short description of assay [2]: Tested for the velocity of 2.8 mM compound relative to that of 2.8 mM MgATP in the assay. The method in brief: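 E. coli TK substrate test. 0.5 h after adding inhibitor, the mixture was diluted to 2.8 mM derivative in thymidine assay medium without ATP and with 1.42 mM MnCl2. Incubated 15 min at 37 °C, in the linear range. [14C]TMP formed was compared with that from 2.8 mM ATP under the same conditions.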

The target of assay [3] is T2, Hexokinase-1 (Rattus norvegicus) (UniProt P05708).
T2 sequence (whole entry): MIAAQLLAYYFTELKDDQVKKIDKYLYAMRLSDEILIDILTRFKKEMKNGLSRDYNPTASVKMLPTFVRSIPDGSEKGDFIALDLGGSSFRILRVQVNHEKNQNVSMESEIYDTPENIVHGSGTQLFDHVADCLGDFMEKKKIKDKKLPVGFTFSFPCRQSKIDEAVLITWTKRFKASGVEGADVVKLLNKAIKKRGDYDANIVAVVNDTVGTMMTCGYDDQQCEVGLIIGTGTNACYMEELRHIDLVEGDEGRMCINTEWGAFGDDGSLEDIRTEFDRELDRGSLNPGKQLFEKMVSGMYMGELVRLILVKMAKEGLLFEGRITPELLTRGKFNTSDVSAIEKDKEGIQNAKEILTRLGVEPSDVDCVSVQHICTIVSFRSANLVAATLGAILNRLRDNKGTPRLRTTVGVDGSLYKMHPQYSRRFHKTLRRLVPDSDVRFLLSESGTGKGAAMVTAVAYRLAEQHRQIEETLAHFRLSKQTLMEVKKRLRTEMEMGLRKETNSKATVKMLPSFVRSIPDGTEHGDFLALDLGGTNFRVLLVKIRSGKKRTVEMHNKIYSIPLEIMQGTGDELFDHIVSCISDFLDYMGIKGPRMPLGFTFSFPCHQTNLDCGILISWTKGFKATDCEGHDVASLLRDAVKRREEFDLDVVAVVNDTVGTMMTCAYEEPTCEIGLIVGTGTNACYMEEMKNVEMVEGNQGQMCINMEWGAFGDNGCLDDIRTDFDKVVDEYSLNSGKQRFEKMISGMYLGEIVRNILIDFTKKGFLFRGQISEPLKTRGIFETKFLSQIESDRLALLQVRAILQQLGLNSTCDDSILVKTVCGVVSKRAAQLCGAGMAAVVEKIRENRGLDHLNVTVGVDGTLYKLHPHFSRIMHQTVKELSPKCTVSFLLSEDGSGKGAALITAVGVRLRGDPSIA
The assay is described as follows: Substrate activity for rat hexokinase I as 1:1 Mg complex at 5.0 mM. The method in brief:
(§1)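 Hexokinase activity read at 22 °C as A340 change, coupled to glucose-6-phosphate dehydrogenase, in 0.05 M Tris-HCl pH 7.6 with 6.6 mM MgCl2, 10 mM α-D-glucose and 0.93 mM NADP. Donor was 5.0 mM MgATP derivative (1:1 Mg complex) in place of ATP. Yeast HK was isoelectric-focused. Rat HK I and III came from electrofocused liver extract, HK II from dialysed muscle extract.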

Assay [4] addresses Thymidine kinase (Escherichia coli) (UniProt P23331). Nature of the assay: Compound was tested for the lose of thymidine kinase activity after 6 h, at 0 degrees celsius, with 10 mM ATP derivative. values were expressed in percent.
The target in assay [5] is T2, Hexokinase-1 (Rattus norvegicus). The assay is described as follows: Time dependent inhibition of Hexokinase type I activity after 6 h, at 22 degrees celsius, at 5 mM compound.
In assay [6] the target is T3, Hexokinase-2 (Rattus norvegicus) (UniProt P27881).
T3 sequence (whole entry): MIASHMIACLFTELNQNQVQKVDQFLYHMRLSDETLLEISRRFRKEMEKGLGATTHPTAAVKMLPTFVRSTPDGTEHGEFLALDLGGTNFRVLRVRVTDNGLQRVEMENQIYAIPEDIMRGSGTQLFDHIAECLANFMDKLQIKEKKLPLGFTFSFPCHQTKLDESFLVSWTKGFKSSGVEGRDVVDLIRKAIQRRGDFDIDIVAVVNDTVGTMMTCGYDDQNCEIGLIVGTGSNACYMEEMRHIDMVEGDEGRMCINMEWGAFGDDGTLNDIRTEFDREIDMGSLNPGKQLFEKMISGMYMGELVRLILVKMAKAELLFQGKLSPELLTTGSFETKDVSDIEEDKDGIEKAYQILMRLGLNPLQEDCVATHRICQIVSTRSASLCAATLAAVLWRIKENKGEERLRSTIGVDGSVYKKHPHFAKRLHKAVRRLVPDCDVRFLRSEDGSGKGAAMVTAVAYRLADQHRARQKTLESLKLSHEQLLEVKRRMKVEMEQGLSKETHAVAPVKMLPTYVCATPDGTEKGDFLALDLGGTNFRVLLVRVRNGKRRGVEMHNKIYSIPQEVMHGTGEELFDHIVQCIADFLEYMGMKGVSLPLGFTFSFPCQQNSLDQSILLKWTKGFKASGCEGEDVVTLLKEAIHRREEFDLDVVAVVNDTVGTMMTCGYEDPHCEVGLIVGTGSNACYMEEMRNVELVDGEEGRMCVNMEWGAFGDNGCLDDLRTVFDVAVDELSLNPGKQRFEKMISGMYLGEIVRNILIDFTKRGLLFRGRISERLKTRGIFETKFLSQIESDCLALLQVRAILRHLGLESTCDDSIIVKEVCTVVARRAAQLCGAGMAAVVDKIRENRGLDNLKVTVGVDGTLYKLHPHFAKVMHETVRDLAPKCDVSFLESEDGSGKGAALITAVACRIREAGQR
Nature of the assay: Substrate activity against Rat hexokinase II as 1:1 Mg complex at 5.0 mM. A digest of the protocol:
as §1

In assay [7] the target is T3, Hexokinase-2 (Rattus norvegicus). Nature of the assay: Time dependent inhibition of hexokinase 2 activity after 6 h, at 5 mM compound.
The subject of assay [8] is Saccharomyces cerevisiae. The assay is described as follows: Substrate activity against yeast hexokinase as 1:1 Mg complexes at 5.0 mM. A digest of the protocol:
as §1

Assay [9] concerns Saccharomyces cerevisiae. The assay is described as follows: Compound was tested for time dependent inhibition of hexokinase activity after 6 hr, at 22 degrees celsius, with 5 mM ATP derivative in yeast hexokinase.
The target in assay [10] is Thymidine kinase (Escherichia coli) (UniProt P23331). The assay is described as follows: Compound was tested for the initial inhibition of thymidine kinase by 1.4 mM compound in the presence of 5.7 mM ATP in Escherichia coli.
Sequence of Thymidine kinase (Escherichia coli) (P23331 whole entry, looked up): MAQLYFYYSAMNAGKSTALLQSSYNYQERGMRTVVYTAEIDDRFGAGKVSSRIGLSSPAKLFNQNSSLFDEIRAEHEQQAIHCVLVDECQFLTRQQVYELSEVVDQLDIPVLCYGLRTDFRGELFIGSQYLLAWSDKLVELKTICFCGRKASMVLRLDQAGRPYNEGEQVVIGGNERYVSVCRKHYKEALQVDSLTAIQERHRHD
Assay [11] deals with T1, Hexokinase-3 (Rattus norvegicus). Nature of the assay: Substrate activity for rat hexokinase III as 1:1 Mg complex at 5.0 mM. The method in brief:
as §1

For assay [12] the target is unchanged. Nature of the assay: Time dependent inhibition of Hexokinase type III activity after 6 h, at 0 degrees celsius, at 10 mM.
Assay [13] deals with T2, Hexokinase-1 (Rattus norvegicus). The assay is described as follows: Time dependent inhibition of Hexokinase type I activity after 6 h, at 0 degrees celsius, at 10 mM compound.
The target of assay [14] is T3, Hexokinase-2 (Rattus norvegicus). Nature of the assay: Time dependent inhibition of hexokinase 2 activity after 6 h, at 10 mM compound.
Assay [15] relates to Saccharomyces cerevisiae. The assay is described as follows: Time dependent inhibition of hexokinase activity after 6 hr, at 22 degrees celsius, with 5 mM ATP derivative in yeast.
Assay [16] deals with Thymidine kinase (Escherichia coli) (UniProt P23331). The assay is described as follows: Compound tested for the loss of thymidine kinase activity from Escherichia coli after 6 hr at 0 degrees C at 10 mM.
In assay [17] the target is T1, Hexokinase-3 (Rattus norvegicus). The assay is described as follows: Time dependent inhibition of Hexokinase type III activity after 6 hr, at 22 degrees celsius, at 5 mM compound.
Assay [18] addresses Thymidine kinase (Escherichia coli) (UniProt P23331). The assay is described as follows: Compound was tested for the initial inhibition of thymidine kinase by 1.4 mM compound in the presence of 5.7 mM ATP.
Assay [19] can be described thus: Extent of inactivation caused by the compound was reported. Format: functional.
For assay [20], the target named is Thymidine kinase (Escherichia coli) (UniProt P23331). Nature of the assay: Compound was tested for the loss of Thymidine kinase activity from Escherichia coli after 6 h at 0 degrees C at 10 mM.
The target of assay [21] is T2, Hexokinase-1 (Rattus norvegicus). Nature of the assay: Time dependent inhibition of Hexokinase, type I activity after 6 h, at 22 degrees celsius, at 5 mM compound.
For assay [22], the system named is Saccharomyces cerevisiae. Nature of the assay: Compound was tested for time dependent inhibition of hexokinase activity after 6 h at 22 degrees celsius, with 5 mM compound in yeast hexokinase.
Assay [23] addresses Thymidine kinase (Escherichia coli) (UniProt P23331). The assay is described as follows: Compound was tested for the initial inhibition of Thymidine kinase by 1.4 mM compound in the presence of 5.7 mM ATP.

A value given as a limit tells only on which side of the number the result lay.

For `O=C(CI)NCCNc1ncnc2c1ncn2[C@@H]1O[C@H](COP(=O)(O)OP(=O)(O)OP(=O)(O)O)[C@@H](O)[C@H]1O`, the inhibition in [1] turned out to be 0%; in [4], 0%; in assay [5] it was 0%; in assay [7], 0%; in assay [9], 0%; in [10], 3%. In addition, in assay [2], the Velocity stood at 35%. In addition, the Relative velocity came out at 0.58 in [3], 0.34 in assay [6], 0.75 in assay [8] and 0.5 in assay [11].
As to `O=C(CI)NCC(=O)NCCCCCCNc1ncnc2c1ncn2[C@@H]1O[C@H](COP(=O)(O)OP(=O)(O)OP(=O)(O)O)[C@@H](O)[C@H]1O`, the inhibition in [12], in assay [13] and in [14] was 0% each time. The compound further came in with a Velocity in assay [2] of 63%. Moreover, the Relative velocity in [3] is 0.92; in assay [6], 0.63; in assay [8], 0.52; in assay [11], 2.06.
As to `O=C(CI)NCCCCCCCNc1ncnc2c1ncn2[C@@H]1O[C@H](COP(=O)(O)OP(=O)(O)OP(=O)(O)O)[C@@H](O)[C@H]1O`, the inhibition was determined as 20% in assay [1]; 22% in [15]; 0% in assay [4]; 20% in assay [5]; 30% in [7]; 10% in assay [10]. In assay [2], this compound showed a Velocity of 38%.
Regarding `O=C(CI)NCCCCNc1ncnc2c1ncn2[C@@H]1O[C@H](COP(=O)(O)OP(=O)(O)OP(=O)(O)O)[C@@H](O)[C@H]1O`, the inhibition worked out at 0% in [16]; 0% in assay [15]; 0% in assay [7]; 0% in assay [17]; 39% in assay [18]. Moreover, the Velocity in [2] was 68%.
`O=C(CI)NCCCCCCNc1ncnc2c1ncn2[C@@H]1O[C@H](COP(=O)(O)OP(=O)(O)OP(=O)(O)O)[C@@H](O)[C@H]1O`: the inhibition came out at 0% in assay [16], 35% in assay [7], 33% in [17] and 0% in assay [18]. Besides, the Inactivation in assay [19] is > 90%.
On to `O=C(CI)NCCCNc1ncnc2c1ncn2[C@@H]1O[C@H](COP(=O)(O)OP(=O)(O)OP(=O)(O)O)[C@@H](O)[C@H]1O`, for which the inhibition in assay [20] amounted to 0%; in assay [1] it was 0%; in [21], 0%; in assay [22] it was 0%; in [7], 0%; in [23], 6%. The same compound displayed a Velocity in assay [2] of 32%.
